Test [1] concerns BGC-823. The test can be described thus: Antiproliferative activity against human BGC823 cells after 72 hrs by MTT assay. In kind it is functional, cell-based. The settings on record: BGC-823, 72 h. The essentials: (§1)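 MTT assay. Log-phase cells were seeded at 3×10^3 cells/well and left overnight, then exposed to serial dilutions of compound (DMSO solutions) for 72 h in RPMI 1640 with 10% heat-inactivated FBS at 37 °C, 5% CO2. MTT (5 mg/mL, 20 µL) was added for 4 h at 37 °C and the formazan dissolved in DMSO. A490 was read. % inhibition = (1 − sample OD/control OD)×100; IC50 is the 50% growth-inhibition concentration. Triplicates, n = 3 independent experiments.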
(In general: Tetrazolium dyes change colour on reduction, which living cells bring about.)

Test [2] has as its system A549. The test can be described thus: Antiproliferative activity against human A549 cells after 72 hrs by MTT assay. In kind it is functional, cell-based. The settings on record: A549, 72 h. The essentials:
as §1

Test [3] has as its system HeLa. As to the kind of experiment: Antiproliferative activity against human HeLa cells after 72 hrs by MTT assay. In kind it is functional, cell-based. The essentials:
as §1

Test [4] concerns HT-29. The test can be described thus: Antiproliferative activity against human HT-29 cells after 72 hrs by MTT assay. In kind it is functional, cell-based. The settings on record: HT-29, 72 h. Put shortly: as §1
Test [5] deals with MDCK. The test can be described thus: Antiproliferative activity against MDCK cells after 72 hrs by MTT assay. The format is cell-based. Conditions: Canis lupus familiaris. Put shortly:
as §1

The subject of test [6] is HepG2. As to the kind of experiment: Antiproliferative activity against human HepG2 cells after 72 hrs by MTT assay. In kind it is functional, cell-based. The settings on record: HepG2, 72 h. The essentials: as §1

Each structure is given as a SMILES string.

In general, IC50 refers to the concentration that inhibits the measured activity by half. A higher IC50 goes with a need for much substance. On to `C=C(C)[C@@H]1CC[C@]2(C(=O)OCc3nc(C)c(C)nc3C)CC[C@]3(C)[C@H](CC[C@@H]4[C@@]5(C)CC[C@H](OC(=O)[C@@H](N)[C@@H](C)O)C(C)(C)[C@@H]5CC[C@]43C)[C@@H]12`, for which the IC50 in test [1] was 7.05 µM; in test [2], 4.18 µM; in test [3], 8.39 µM; in test [4] it was 6.66 µM; in test [5], above 40 µM; in test [6], 3.64 µM.

In the case of `C=C(C)[C@@H]1CC[C@]2(C(=O)OCc3nc(C)c(C)nc3C)CC[C@]3(C)[C@H](CC[C@@H]4[C@@]5(C)CC[C@H](O)C(C)(C)[C@@H]5CC[C@]43C)[C@@H]12`, the half-maximal inhibitory concentration (IC50) stood at 6.87 µM in test [1]; 3.56 µM in test [2]; 8 µM in test [3]; 7.41 µM in test [4]; 18.2 µM in test [5]; 5.7 µM in test [6].

As to `C=C(C)[C@@H]1CC[C@]2(C(=O)OCc3nc(C)c(C)nc3C)CC[C@]3(C)[C@H](CC[C@@H]4[C@@]5(C)CC[C@H](OC(=O)CN(C)C(=O)[C@H](C)N)C(C)(C)[C@@H]5CC[C@]43C)[C@@H]12`, the half-inhibitory concentration (IC50) in test [1] is 4.38 µM; in test [2], 5.18 µM; in test [3] it was 4.55 µM; in test [4] it was 3.86 µM; in test [5], 14.6 µM; in test [6] it was 4.27 µM.

`C=C(C)[C@@H]1CC[C@]2(C(=O)OCc3nc(C)c(C)nc3C)CC[C@]3(C)[C@H](CC[C@@H]4[C@@]5(C)CC[C@H](OC(=O)[C@H](C)N)C(C)(C)[C@@H]5CC[C@]43C)[C@@H]12`: the IC50 is 6.16 µM in test [1]; 6.33 µM in test [2]; 6.62 µM in test [3]; 7.74 µM in test [4]; above 40 µM in test [5]; above 20 µM in test [6].

With `C=C(C)[C@@H]1CC[C@]2(C(=O)OCc3nc(C)c(C)nc3C)CC[C@]3(C)[C@H](CC[C@@H]4[C@@]5(C)CC[C@H](OC(=O)CNC(=O)CNC)C(C)(C)[C@@H]5CC[C@]43C)[C@@H]12`, the IC50 in test [1] came to 2.07 µM; in test [2], 3.02 µM; in test [3], 7.38 µM; in test [4], 3.37 µM; in test [5] it was 20.6 µM; in test [6], 5.27 µM.

As to `C=C(C)[C@@H]1CC[C@]2(C(=O)OCc3nc(C)c(C)nc3C)CC[C@]3(C)[C@H](CC[C@@H]4[C@@]5(C)CC[C@H](OC(=O)[C@@H]6CCCN6)C(C)(C)[C@@H]5CC[C@]43C)[C@@H]12`, the IC50 was 3.47 µM in test [1]; 3.36 µM in test [2]; 6.33 µM in test [3]; 2.73 µM in test [4]; 10.2 µM in test [5]; 4.54 µM in test [6].

Take `C=C(C)[C@@H]1CC[C@]2(C(=O)OCc3nc(C)c(C)nc3C)CC[C@]3(C)[C@H](CC[C@@H]4[C@@]5(C)CC[C@H](OC(=O)CN(C)C(=O)CN)C(C)(C)[C@@H]5CC[C@]43C)[C@@H]12`: the IC50 in test [1] was 3.43 µM; in test [2] it was 2.96 µM; in test [3], 2.62 µM; in test [4] it was 3.31 µM; in test [5] it was 8.08 µM; in test [6] it was 4.94 µM.

With `C=C(C)[C@@H]1CC[C@]2(C(=O)OCc3nc(C)c(C)nc3C)CC[C@]3(C)[C@H](CC[C@@H]4[C@@]5(C)CC[C@H](OC(=O)CN(C)C(=O)CNC)C(C)(C)[C@@H]5CC[C@]43C)[C@@H]12`, the IC50 in test [1] was 4.1 µM; in test [2] it was 4.83 µM; in test [3] it was 5.08 µM; in test [4] it was 8.32 µM; in test [5], 10.9 µM; in test [6], 3.94 µM.

Take `C=C(C)[C@@H]1CC[C@]2(C(=O)OCc3nc(C)c(C)nc3C)CC[C@]3(C)[C@H](CC[C@@H]4[C@@]5(C)CC[C@H](OC(=O)[C@@H](N)[C@@H](C)CC)C(C)(C)[C@@H]5CC[C@]43C)[C@@H]12`: the IC50 in test [1] is above 20 µM; in test [2], 14.5 µM; in test [3], above 20 µM; in test [4], 15.9 µM; in test [5], above 40 µM; in test [6] it was 12.7 µM.

On to `C=C(C)[C@@H]1CC[C@]2(C(=O)OCc3nc(C)c(C)nc3C)CC[C@]3(C)[C@H](CC[C@@H]4[C@@]5(C)CC[C@H](OC(=O)CNC(=O)CN)C(C)(C)[C@@H]5CC[C@]43C)[C@@H]12`, for which the half-inhibitory concentration (IC50) worked out at 2.88 µM in test [1]; 1.95 µM in test [2]; 2.4 µM in test [3]; 3.19 µM in test [4]; 7.45 µM in test [5]; 4 µM in test [6].

Regarding `C=C(C)[C@@H]1CC[C@]2(C(=O)OCc3nc(C)c(C)nc3C)CC[C@]3(C)[C@H](CC[C@@H]4[C@@]5(C)CC[C@H](OC(=O)CNC)C(C)(C)[C@@H]5CC[C@]43C)[C@@H]12`, the IC50 in test [1] came to 3.97 µM; in test [2], 3.05 µM; in test [3] it was 3.96 µM; in test [4], 1.1 µM; in test [5] it was 9.08 µM; in test [6] it was 4.5 µM.

Consider `C=C(C)[C@@H]1CC[C@]2(C(=O)OCc3nc(C)c(C)nc3C)CC[C@]3(C)[C@H](CC[C@@H]4[C@@]5(C)CC[C@H](OC(=O)CN(C)C(=O)[C@@H]6CCCN6)C(C)(C)[C@@H]5CC[C@]43C)[C@@H]12`, for which the IC50 in test [1] stood at 1.83 µM; in test [2] it was 3.91 µM; in test [3], 3.02 µM; in test [4], 5.98 µM; in test [5], 11.3 µM; in test [6] it was 3.75 µM.

Regarding `C=C(C)[C@@H]1CC[C@]2(C(=O)OCc3nc(C)c(C)nc3C)CC[C@]3(C)[C@H](CC[C@@H]4[C@@]5(C)CC[C@H](OC(=O)[C@@H](N)Cc6ccccc6)C(C)(C)[C@@H]5CC[C@]43C)[C@@H]12`, the IC50 in test [1] was above 20 µM; in test [2], above 40 µM; in test [3], above 40 µM; in test [4] it was above 20 µM; in test [5], above 40 µM; in test [6], above 40 µM.

Turning to `C=C(C)[C@@H]1CC[C@]2(C(=O)OCc3nc(C)c(C)nc3C)CC[C@]3(C)[C@H](CC[C@@H]4[C@@]5(C)CC[C@H](OC(=O)[C@@H](N)CO)C(C)(C)[C@@H]5CC[C@]43C)[C@@H]12`, the 50% inhibitory concentration (IC50) in test [1] turned out to be 6.21 µM; in test [2] it was 4.39 µM; in test [3] it was 2.74 µM; in test [4] it was 4.35 µM; in test [5], 8.56 µM; in test [6] it was 4.03 µM.

In the case of `C=C(C)[C@@H]1CC[C@]2(C(=O)OCc3nc(C)c(C)nc3C)CC[C@]3(C)[C@H](CC[C@@H]4[C@@]5(C)CC[C@H](OC(=O)[C@@H]6CCC(=O)N6)C(C)(C)[C@@H]5CC[C@]43C)[C@@H]12`, the IC50 in test [1] was determined as 4.7 µM; in test [2], 4.11 µM; in test [3] it was 6.59 µM; in test [4], 3.78 µM; in test [5] it was 9.24 µM; in test [6], 5.86 µM.

`C=C(C)[C@@H]1CC[C@]2(C(=O)OCc3nc(C)c(C)nc3C)CC[C@]3(C)[C@H](CC[C@@H]4[C@@]5(C)CC[C@H](OC(=O)[C@@H](N)C(C)C)C(C)(C)[C@@H]5CC[C@]43C)[C@@H]12`: the IC50 in test [1] is 7.14 µM; in test [2], 6.9 µM; in test [3], 8.63 µM; in test [4], above 20 µM; in test [5], above 40 µM; in test [6] it was 5.91 µM.

Consider `C=C(C)[C@@H]1CC[C@]2(C(=O)OCc3nc(C)c(C)nc3C)CC[C@]3(C)[C@H](CC[C@@H]4[C@@]5(C)CC[C@H](OC(=O)[C@H](N)CC(=O)O)C(C)(C)[C@@H]5CC[C@]43C)[C@@H]12`, for which the IC50 was above 20 µM in test [1]; above 20 µM in test [2]; above 20 µM in test [3]; above 20 µM in test [4]; above 40 µM in test [5]; above 20 µM in test [6].

For the compound `C=C(C)[C@@H]1CC[C@]2(C(=O)OCc3nc(C)c(C)nc3C)CC[C@]3(C)[C@H](CC[C@@H]4[C@@]5(C)CC[C@H](OC(=O)CNC(=O)[C@H](C)N)C(C)(C)[C@@H]5CC[C@]43C)[C@@H]12`, the IC50 was 4.99 µM in test [1]; 3.25 µM in test [2]; 3.19 µM in test [3]; 3.67 µM in test [4]; 16.2 µM in test [5]; 2.27 µM in test [6].

Turning to `C=C(C)[C@@H]1CC[C@]2(C(=O)OCc3nc(C)c(C)nc3C)CC[C@]3(C)[C@H](CC[C@@H]4[C@@]5(C)CC[C@H](OC(=O)[C@@H](N)Cc6c[nH]c7ccccc67)C(C)(C)[C@@H]5CC[C@]43C)[C@@H]12`, the half-maximal inhibitory concentration (IC50) in test [1] is above 20 µM; in test [2], above 20 µM; in test [3] it was above 20 µM; in test [4], 7.41 µM; in test [5] it was above 40 µM; in test [6], above 40 µM.

With `C=C(C)[C@@H]1CC[C@]2(C(=O)OCc3nc(C)c(C)nc3C)CC[C@]3(C)[C@H](CC[C@@H]4[C@@]5(C)CC[C@H](OC(=O)CNC(=O)[C@@H]6CCCN6)C(C)(C)[C@@H]5CC[C@]43C)[C@@H]12`, the 50% inhibitory concentration (IC50) in test [1] came out at 0.84 µM; in test [2], 2.98 µM; in test [3], 2.2 µM; in test [4], 4.11 µM; in test [5] it was 6.63 µM; in test [6], 3.48 µM.
